Measurements from PubChem BioAssay.
Inconclusive results are not listed.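 How the source made its calls, unless noted: active means viability increase at or above a cutoff of the median across tested compounds plus 3 SD (cut at about 8.5% in these data, passing the limit was not always enough); inconclusive means some gains above the cutoff, reason not given; inactive means the rest.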

Experiments:
[1] = S. cerevisiae growth inhibition in permissive medium (OD615), pilot counter-assay for S. cerevisiae lifespan shortening project, permissive growth control (AID 705;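 active means growth inhibition above 25% in both replicates, a cutoff set 3 SD above the mean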); settings: OD615, 24 h, at 10 µM, active compounds read high
Procedure, shortened: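 System – S. cerevisiae with engineered DeaD lifespan system · Buffer or medium – SC raffinose/galactose permissive medium · Schedule – cells pre-grown 4 h, then 24 h compound exposure, 30 °C humidified · Technique – culture turbidity as optical density at 615 nm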

[2] = S. cerevisiae growth inhibition in restrictive medium, OD615, pilot screen, restrictive growth control, yeast lifespan reduction project (AID 706;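 active means growth inhibition above a set limit, 3 SD over mean compound inhibition, in both replicates, cut at about 43% in these data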;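 further: modified DeaD lifespan yeast strain shifted to restrictive glucose medium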); settings: OD615, 48 h, at 10 µM, active compounds read high
Procedure, shortened: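 Material: engineered S. cerevisiae DeaD strain / Medium: glucose-based CSMM-D restrictive medium / Compound: single dose of 10 µM compound final, 0.25% DMSO / Timing: 4 h pre-incubation, 48 h exposure at 30 °C / Technique: OD615 absorbance reading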

[3] = doxorubicin toxicity protection in MRP-1 cells – H69AR cells, CellTiter-Glo, duplicate, MRP-1 activator project, pilot screen (AID 807); settings: H69AR viability with doxorubicin, CellTiter-Glo luminescence; at 10 µM; active compounds read high;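 further: compound pretreatment 18-22 h then 72 h combined with doxorubicin; 0% = doxorubicin alone and 100% = vehicle without doxorubicin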
[4] = viability of HCT116 without oncogenic beta-catenin – human colon tumor cells, pilot screen (AID 823;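 active means cell viability at or below a set limit in both duplicate runs, the limit being the all-compound median minus 4 SD, cut at about 23% in these data, passing the limit was not always enough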;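 further: 0% = wells killed by 20 µM Hyamine and 100% = untreated DMSO cell wells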); settings: HCT116 beta-catenin knockout viability, CellTiter-Glo, 60 h; at 10 µM; active compounds read low
[5] = viability of PTEN-null HCT116 cells – cell-based, HCT116 clonal line, CellTiter-Glo, pilot screen (AID 824;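 active means viability at or below 27.92% in each of two runs, the all-compound median minus 4 SD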;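 further: 0% = 20 µM Hyamine control and 100% = vehicle cell control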); settings: HCT116 PTEN-deleted viability, 60 h, at 10 µM, active compounds read low
[6] = RAM pathway blockade in budding yeast – dse1pr::URA3 reporter, 5-FOA selection, pilot screen (AID 869;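 active means inhibition over a set limit, the all-compound mean plus 3 SD, in both replicate runs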;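 further: 0% = DMSO wells with no growth and 100% = 10 µM 1-NA-PP1 with full growth; RAM network block rescues cells from 5-FOA so hits raise OD615 growth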); settings: S. cerevisiae dse1pr::URA3 5-FOA growth, OD615, 2 d; at 10 µM; active compounds read high; strain carries analog-sensitive mutant Cbk1 kinase
[7] = RAM signaling pathway blockade in yeast – S. cerevisiae, Pdr1DBD-CYC8 efflux-inhibited sensitized strain, primary screen (AID 1298;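 active means RAM network inhibition above 8.4% in each of two replicates, 3 SD over the compound average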;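 further: 0% = DMSO untreated cells without growth and 100% = 10 µM 1-NA-PP1 full growth; higher means more yeast growth rescued from 5-FOA killing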); settings: S. cerevisiae cbk1-as DSE1-URA3 strain, 5-FOA growth OD615, 2 d; at 50 µM; active compounds read high

O=C1C(Cl)=C(NCC2CCCO2)C(=O)N1C1CCCCC1 (configuration not stated)
inactive: growth inhibition [1] -2.76% | growth inhibition [2] 8.66% | viability increase [3] -3.97% | viability [4] 88.3% | viability [5] 90.2% | inhibition [6] 1.46% | RAM network inhibition [7] 5.88%

N#Cc1c(-c2ccco2)c2c([nH]c1=S)CCCC2
inactive: growth inhibition [1] 6.88% | growth inhibition [2] -0.73% | viability increase [3] -3.4% | viability [4] 105% | viability [5] 93.8% | inhibition [6] 1.57% | RAM network inhibition [7] 1.82%

Cc1cc(N2CCN(C3CCCCC3)CC2)n2nc(C)nc2n1
inactive: growth inhibition [1] 5.17% | growth inhibition [2] 4.13% | viability increase [3] -2.07% | viability [4] 93.5% | viability [5] 96.2% | inhibition [6] 2.16% | RAM network inhibition [7] 5.03%

COC(=O)c1ccc(OCC(O)CN2CCC(C)CC2)cc1 (configuration not stated)
inactive: growth inhibition [1] -2.79% | growth inhibition [2] -3.85% | viability increase [3] -2.26% | viability [4] 92.3% | viability [5] 94.1% | inhibition [6] 0.835% | RAM network inhibition [7] 4.68%

O=C(NCC(c1ccc(F)cc1)N1CCOCC1)c1ccc(Br)o1 (configuration not stated)
inactive: growth inhibition [1] -9.34% | growth inhibition [2] -13.2% | viability increase [3] -1.97% | viability [4] 86.3% | viability [5] 81.8% | inhibition [6] 2.88% | RAM network inhibition [7] 1.24%

O=C1CCC(=O)N1c1ccc(CSc2nnnn2C2CCCCC2)cc1
inactive: growth inhibition [1] -0.7% | growth inhibition [2] 4.66% | viability increase [3] 0.3% | viability [4] 103% | viability [5] 97.6% | inhibition [6] -0.145% | RAM network inhibition [7] 1.92%

Cc1ccccc1N1C(=O)c2cccc3c(N(C)CCO)ccc(c23)C1=O
inactive: growth inhibition [1] 5.99% | growth inhibition [2] -6.49% | viability increase [3] -3.91% | viability [4] 104% | viability [5] 90.4% | inhibition [6] 2.26% | RAM network inhibition [7] 2.12%

CN(C)c1ccc(S(=O)(=O)c2ccc(Cl)cc2)cc1
inactive: growth inhibition [1] 2.13% | growth inhibition [2] 16.1% | viability increase [3] -1.11% | viability [4] 103% | viability [5] 100% | inhibition [6] 1.79% | RAM network inhibition [7] 5.79%

COc1ccc(CNc2nc3c(c(=O)[nH]c(=O)n3C)n2Cc2ccccc2C)cc1
inactive: growth inhibition [1] -14.8% | growth inhibition [2] -13.7% | viability increase [3] -4.3% | viability [4] 96.2% | viability [5] 89.5% | inhibition [6] 2.08% | RAM network inhibition [7] 2.1%

CC(Sc1nnc(Cn2c(=O)sc3ccccc32)n1C)c1ccccc1 (configuration not stated)
inactive: growth inhibition [1] -3.63% | growth inhibition [2] 15.1% | viability increase [3] 0.33% | viability [4] 92.8% | viability [5] 96.3% | inhibition [6] 1.69% | RAM network inhibition [7] 11.7%

Cc1cc(C)cc(N(CC(=O)NCC2CCCO2)S(=O)(=O)c2c(C)noc2C)c1 (configuration not stated)
inactive: growth inhibition [1] -12.5% | growth inhibition [2] -8.86% | viability increase [3] -1.25% | viability [4] 102% | viability [5] 90.5% | inhibition [6] 2.89% | RAM network inhibition [7] 1.84%

Cc1ccc(-c2nnc3n2N=C(c2ccccc2)CS3)cc1
inactive: growth inhibition [1] -5.77% | growth inhibition [2] 6.07% | viability increase [3] -0.74% | viability [4] 97.7% | viability [5] 96.9% | inhibition [6] 3.56% | RAM network inhibition [7] 2.25%

CC(NC(=O)C1CCC1)c1ccc2c(c1)OCO2 (configuration not stated)
inactive: growth inhibition [1] -10% | growth inhibition [2] -5.42% | viability increase [3] -2.08% | viability [4] 97.5% | viability [5] 91.7% | inhibition [6] 1.67% | RAM network inhibition [7] 0.83%

O=C(Nc1ccc(-c2nc3cccnc3s2)cc1)c1ccco1
inactive: growth inhibition [1] -4.68% | growth inhibition [2] 9.91% | viability increase [3] -3.43% | viability [4] 90% | viability [5] 80.4% | inhibition [6] 1.75% | RAM network inhibition [7] -1.95%

O=C(Cn1cc2c(n1)CCCC2)NC1CCN(Cc2ccccc2)CC1
inactive: growth inhibition [1] 2.67% | growth inhibition [2] 5.09% | viability increase [3] -1.67% | viability [4] 87% | viability [5] 87% | inhibition [6] 0.965% | RAM network inhibition [7] -0.16%

O=C(c1ccc(CN2CCc3ccccc3C2)cc1)N1CCCCC1
inactive: growth inhibition [1] 4.87% | growth inhibition [2] 3.72% | viability increase [3] -2.43% | viability [4] 94.2% | viability [5] 93.9% | inhibition [6] 3.59% | RAM network inhibition [7] 4.9%

OC(COc1ccccc1)Cn1cc(Br)cn1 (configuration not stated)
inactive: growth inhibition [1] -3.63% | growth inhibition [2] -8.39% | viability increase [3] -0.64% | viability [4] 106% | viability [5] 96.1% | inhibition [6] 1.23% | RAM network inhibition [7] 0.93%

CC1CCN(CC(=O)N2c3ccccc3CCc3ccccc32)CC1
inactive: growth inhibition [1] -14.5% | growth inhibition [2] -19.2% | viability increase [3] -1.57% | viability [4] 87.5% | viability [5] 90% | inhibition [6] 4.08% | RAM network inhibition [7] 4.24%

COc1ccc(-c2cc(C(F)(F)F)n3nc(C)cc3n2)cc1
inactive: growth inhibition [1] -16.1% | growth inhibition [2] -2.2% | viability increase [3] 0.18% | viability [4] 96.2% | viability [5] 87% | inhibition [6] 2% | RAM network inhibition [7] -0.06%

COc1ccc(NC(=O)NCCN2CCN(c3cccc(Cl)c3)CC2)cc1
inactive: growth inhibition [1] 1.49% | growth inhibition [2] -5.71% | viability increase [3] -1.77% | viability [4] 76.9% | viability [5] 71.9% | inhibition [6] 0.88% | RAM network inhibition [7] 3.82%

Cc1ccc(-n2ncc3c(=O)n(CC(=O)NCc4ccco4)cnc32)cc1C
inactive: growth inhibition [1] -5.52% | growth inhibition [2] -6.3% | viability increase [3] -5.18% | viability [4] 74.4% | viability [5] 56.4% | inhibition [6] 2.71% | RAM network inhibition [7] 1.9%

CC1(C)CC(=O)C=C(NCc2cccnc2)C1
inactive: growth inhibition [1] -4.83% | growth inhibition [2] -11.8% | viability increase [3] -1.4% | viability [4] 92.2% | viability [5] 94.9% | inhibition [6] -0.505% | RAM network inhibition [7] 1.01%

Cc1nc(CCNC(=O)COc2ccccc2)cs1
inactive: growth inhibition [1] -11% | growth inhibition [2] -3.25% | viability increase [3] -0.26% | viability [4] 103% | viability [5] 96.5% | inhibition [6] 1.14% | RAM network inhibition [7] 7.03%

Cc1ccc2[nH]c(=O)c3cc(C(=O)N4CCN(C(=O)c5ccco5)CC4)sc3c2c1
inactive: growth inhibition [1] 5.33% | growth inhibition [2] 7.05% | viability increase [3] -3.84% | viability [4] 99% | viability [5] 92.3% | inhibition [6] 1.16% | RAM network inhibition [7] 7.89%

COc1ccc(C2C(C(=O)NCc3cccnc3)c3ccccc3C(=O)N2C)cc1OC (configuration not stated)
inactive: growth inhibition [1] -16.2% | growth inhibition [2] -13.9% | viability increase [3] -0.88% | viability [4] 101% | viability [5] 96.6% | inhibition [6] 1.71% | RAM network inhibition [7] -0.99%

CCN1CCCC1CNC(=O)Cn1cc2c(n1)CCC(C)C2 (configuration not stated)
inactive: growth inhibition [1] -3.58% | growth inhibition [2] 0.66% | viability increase [3] -1.37% | viability [4] 91.7% | viability [5] 100% | inhibition [6] 0.72% | RAM network inhibition [7] 1.7%

O=C(Nc1ccc2c(c1)OCO2)C1COc2ccccc2O1 (configuration not stated)
inactive: growth inhibition [1] -13.5% | growth inhibition [2] -5.98% | viability increase [3] -3.15% | viability [4] 91.9% | viability [5] 99.8% | inhibition [6] 2.16% | RAM network inhibition [7] 3.35%

COc1cccc(C2=N/C(=C\N(C)C)C(=O)O2)c1
inactive: growth inhibition [1] 1.7% | growth inhibition [2] 11.6% | viability increase [3] -0.29% | viability [4] 94.7% | viability [5] 102% | inhibition [6] -0.855% | RAM network inhibition [7] 2.96%

NC(=O)C1(N2CCCCC2)CCN(C(=O)CCCn2c(=O)[nH]c3ccsc3c2=O)CC1
inactive: growth inhibition [1] -6.16% | growth inhibition [2] 2.1% | viability increase [3] -1.61% | viability [4] 93.5% | viability [5] 91.6% | inhibition [6] 1.89% | RAM network inhibition [7] 0.48%

O=C(Cn1cc2c(n1)CCCC2)NCCCN1CCN(C2CCCCC2)CC1
inactive: growth inhibition [1] -3.58% | growth inhibition [2] 9.3% | viability increase [3] -0.74% | viability [4] 101% | viability [5] 93.1% | inhibition [6] 1.92% | RAM network inhibition [7] 0.77%

O=C(C1CC1)N1CCc2cc(Br)cc(S(=O)(=O)N3CCN(c4ccccn4)CC3)c21
inactive: growth inhibition [1] -13.2% | growth inhibition [2] -14.6% | viability increase [3] -2.17% | viability [4] 91% | viability [5] 91.5% | inhibition [6] 1.29% | RAM network inhibition [7] 5.52%

O=C(NCCCN1CCOCC1)c1ccco1
inactive: growth inhibition [1] -9.93% | growth inhibition [2] -3.09% | viability increase [3] -0.94% | viability [4] 98.8% | viability [5] 96.2% | inhibition [6] 0.23% | RAM network inhibition [7] 2.27%

O=C(CSc1nc2c(c(=O)n1-c1ccc(Cl)cc1)SCC2)Nc1nccs1
inactive: growth inhibition [1] -2.95% | growth inhibition [2] -4.84% | viability increase [3] -2.93% | viability [4] 82.5% | viability [5] 78.4% | inhibition [6] 3.08% | RAM network inhibition [7] 5.03%

Cc1cccc(N2CC(c3nc4ccccc4n3C)CC2=O)c1C (configuration not stated)
inactive: growth inhibition [1] -8.87% | growth inhibition [2] 3.04% | viability increase [3] -3.04% | viability [4] 104% | viability [5] 95.2% | inhibition [6] 1.46% | RAM network inhibition [7] 3.58%

CN(C)C(C(=O)NC1CCCCC1)c1ccc(Cl)cc1 (configuration not stated)
inactive: growth inhibition [1] -5.65% | growth inhibition [2] -17.6% | viability increase [3] -3.08% | viability [4] 80.2% | viability [5] 84.2% | inhibition [6] 0.575% | RAM network inhibition [7] -0.68%

Cn1c(Cn2c(=O)sc3ccccc32)nnc1SCC(=O)N1CCCC1
inactive: growth inhibition [1] -7.01% | growth inhibition [2] -4.62% | viability increase [3] 0.61% | viability [4] 97% | viability [5] 99.3% | inhibition [6] 1.95% | RAM network inhibition [7] 6.71%
